S100A4 inh HTS: inhibitors of S100A4-myosin IIA peptide binding, primary screen, biochemical, fluorescence polarization, TAMRA-MyoIIA peptide | Protein S100-A4 (Homo sapiens), P26447 | inhibition, % at 10.7 µM | 360,000 compounds, 0.14% hits | AID 652163, 2013;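 active = mean inhibition of at least 70% across replicates, with every replicate also reaching that level; inconclusive = mean inhibition reaches 70% but some replicates fall short; inactive = mean inhibition below 70%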
Target sequence (P26447 whole entry, looked up): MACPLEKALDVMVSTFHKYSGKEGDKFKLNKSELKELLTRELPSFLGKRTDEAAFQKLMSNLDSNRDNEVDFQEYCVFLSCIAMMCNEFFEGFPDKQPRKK
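Compound dosing: one dose per compound; test system: human S100A4 monomer with TAMRA-labelled myosin IIA peptide; probe or stimulus: TAMRA-labelled myosin IIA heavy-chain peptide probe, 5 nM; medium: HEPES buffer with Ca2+, pH 7.2; schedule: 5 min incubation before reading; benchmarks: neutral control DMSO, positive control TFP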
PGC1a acetyl inh: inhibitors of PGC1a acetylation signal, primary screen, cell-based, U2OS, AlphaScreen, inhibitor mode; AlphaScreen anti-acetyl-lysine; with virally co-expressed GCN5 acetyltransferase; inhibition, % at 15.6 µM; 350,000 compounds, 0.17% hits;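 active = every replicate shows inhibition of at least 40%; inconclusive = mean inhibition at least 40% but some replicate below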
SIRT5 block: SIRT5 desuccinylase inhibitors, primary screen, biochemical, fluorescence imaging, single point, set 5 | Purified SirT5, succinyl-peptide AMC, trypsin-coupled fluorescence | inhibition, % at 15 µM | 330,000 compounds, 1.1% hits | AID 652115, 2013; in the data active = inhibition above about 15%; inconclusive = no clear call, values can overlap the other calls
Target sequence (Q9NXA8 whole entry, looked up): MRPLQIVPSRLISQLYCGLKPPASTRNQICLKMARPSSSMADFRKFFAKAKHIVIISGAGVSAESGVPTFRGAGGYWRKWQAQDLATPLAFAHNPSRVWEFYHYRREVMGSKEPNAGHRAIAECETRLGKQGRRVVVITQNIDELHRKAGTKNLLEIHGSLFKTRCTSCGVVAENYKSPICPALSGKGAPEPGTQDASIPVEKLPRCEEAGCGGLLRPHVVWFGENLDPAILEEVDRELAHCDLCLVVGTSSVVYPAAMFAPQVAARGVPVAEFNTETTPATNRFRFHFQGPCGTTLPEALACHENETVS
Cneo AK release: Cryptococcus neoformans cell lysis inducers, primary screen, AK release luminescence, single concentration. C. neoformans lysis, adenylate kinase release luminescence, 4 h; normalised: neutral wells 0, clomiphene wells 100. lysis activity, % at 15 µM. 360,000 compounds, 0.2% hits. AID 651654, 2012;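 active = mean lysis activity across replicates of at least 80%, whatever share of replicates individually reach that level; inactive = mean lysis activity below 80%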
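Assay system: log-phase C. neoformans yeast / Quantity: yeast cell density of 5 × 10^6 cells/mL / Medium: fresh YPD growth medium / Compound: single dose / Timing: static 4 h at 37 °C with compound, 1 h detection / Measured by: adenylate kinase release luminescence / Read-out: lysis from increased AK signal / Benchmarks: Clomiphene as positive lysis control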
C2C12 statin: suppressors of statin myotoxicity in C2C12 myotubes, primary screen, cell-based, single point, plate reader; 330,000 compounds, 0.78% hits; AID 602340, 2012; rescue of ATP level, % at 7.49 µM; C2C12 myotubes + simvastatin, ATP luminescence, 48 h; scaled: DMSO 0, geranylgeraniol control 100;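 active = mean ATP rescue above about 67%, or every replicate alone reaching that limit, limit read from the data, passing the limit was not always enough; inconclusive = no clear call, values can overlap the other calls; inactive = mean under the limit and some replicate under it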;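 also: myotubes were challenged with 10 µM simvastatin during compound exposure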
rRNA inh HTS: reduced GFP signal of wild-type E. coli, primary screen, bacterial rRNA inhibitor project, GFP/RFP fluorescence, OD600, single point; GFP signal change (wild-type ribosome), % (no concentration beside the values); E. coli WT GFP vs humanized-ribosome RFP mutants, 24 h; stronger effect = lower value; DMSO median 0, no signal -100; 350,000 compounds, 1.6% hits;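 active = significant combined selectivity score with lowered wild-type GFP, culture density cut under 30%, mutant RFP and density less affected; inactive = any of these conditions unmet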
AID977621: growth inhibition of wild-type GFP E. coli, dose response, H69 mutant RFP, cherry-pick. activity change, negative = inhibition at 50 µM. AID 977621, 2014. E. coli wild-type GFP strain growth, fluorescence, 24 h. shares compounds with rRNA inh HTS. 1,900 tested, under 10 active;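 active = Wild-type ribosome reporter drop at least double the humanized mutant ribosome reporter drop, growth loss under a set limit; inconclusive = no clear call, values can overlap the other calls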;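 also: wild-type GFP and H69 mutant RFP strains grown together 50/50 in each well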
AID977628: E. coli growth inhibition, wild-type GFP versus h24 humanized RFP strain, dose response, h24 mutant RFP vs wild-type GFP, cherry-pick; E. coli WT GFP strain growth, fluorescence, 24 h; shares compounds with rRNA inh HTS; activity change, negative = inhibition at 50 µM; 1,900 tested, under 10 active; AID 977628, 2014;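 active = compound lowering the normal-ribosome reporter at least twice as much as the humanized-ribosome reporter, growth loss under a set limit; inconclusive = no clear call, values can overlap the other calls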;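 also: wild-type GFP and h24 humanized RFP strains co-cultured 1 to 1 per well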
Each line names hits and unclear results; the compound was inactive in the other large screens (follow-up assays come after a bar, where shown); ! = not confirmed by another sample. Most compounds without a hit are left out; they make up all but 3% or so of the library.

COc1cccc(CNC(=O)CCC2CCCN(C(=O)c3cc4ccccc4o3)C2)c1 (stereo not drawn)	rRNA inh HTS -32 (no result: PGC1a acetyl inh) | AID977621 inactive
C[C@@H]1CN([C@@H](C)CO)C(=O)c2c(c3ccccc3n2C)-c2ccccc2CO[C@@H]1CN(C)S(=O)(=O)c1cn(C)cn1	none
Cc1noc(C)c1S(=O)(=O)N(C)C[C@H]1Oc2c(cccc2N(C)C)C(=O)N([C@@H](C)CO)C[C@@H]1C	none (no result: SIRT5 block)
C[C@@H]1CN([C@H](C)CO)C(=O)c2cc(NS(=O)(=O)c3cn(C)cn3)ccc2O[C@@H](C)CCCCO[C@@H]1CN(C)S(=O)(=O)c1ccccc1	none (no result: C2C12 statin)
N#Cc1nc(Cc2ccccc2)oc1N1CCCC1	rRNA inh HTS -23 (no result: PGC1a acetyl inh, Cneo AK release, C2C12 statin) | AID977628 inconclusive
COc1ccc2c3c(n(C)c2c1)[C@@H](CO)N(Cc1ccccc1)CC31CCN(C(=O)c2ccccc2F)CC1	none (no result: Cneo AK release, C2C12 statin)
Cc1ccc(S(=O)(=O)N[C@@H]2CC[C@@H](CCn3cc(-c4cccc(F)c4)nn3)O[C@@H]2CO)cc1	none
COc1ccc(OCCC(=O)OCC(=O)NCCC2=CCCCC2)cc1	rRNA inh HTS -24 (no result: PGC1a acetyl inh, Cneo AK release, C2C12 statin) | AID977621 inactive | AID977628 inactive
CC1CCN(C(=O)COC(=O)c2ccccc2NC(=O)c2ccco2)CC1	rRNA inh HTS -31.7 (no result: PGC1a acetyl inh, Cneo AK release, C2C12 statin) | AID977621 inactive | AID977628 inactive
CCSc1nc2ccccc2c(=O)n1CCc1ccc(OC)c(OC)c1	rRNA inh HTS -33 | AID977628 inconclusive
COc1cc(CC(NC(C)=O)C(=O)NC2CCN(C(=O)Nc3ccccc3Cl)CC2)cc(OC)c1 (stereo not drawn)	none (no result: PGC1a acetyl inh, Cneo AK release, C2C12 statin)
COc1ccc(-c2csc(NC(=O)c3ccccc3S(C)(=O)=O)n2)cc1	rRNA inh HTS -36 (no result: Cneo AK release, C2C12 statin) | AID977621 inactive | AID977628 inconclusive
CCCN1CCc2c(sc(NC(=O)c3ccc(S(=O)(=O)N4CCN(C(=O)OCC)CC4)cc3)c2C(N)=O)C1	none (no result: PGC1a acetyl inh, C2C12 statin, rRNA inh HTS)
C[C@@H]1CCCCO[C@@H](CN(C)C(=O)Nc2ccccc2)[C@@H](C)CN([C@@H](C)CO)C(=O)c2cc(NS(=O)(=O)c3ccccc3)ccc2O1	none (no result: Cneo AK release, C2C12 statin)
Cc1cc(NCc2ccccn2)n2nc(C)c(-c3ccccc3)c2n1	rRNA inh HTS -46.7 (no result: PGC1a acetyl inh, Cneo AK release, C2C12 statin) | AID977621 inactive | AID977628 inconclusive
C[C@@H]1CCCCO[C@@H](CN(C)S(C)(=O)=O)[C@@H](C)CN([C@@H](C)CO)C(=O)c2cc(NS(=O)(=O)c3ccc(F)cc3)ccc2O1	none
O=C(Nc1ccc(Cl)cc1)N[C@@H]1CC[C@H](CCNC(=O)c2ccccc2F)O[C@H]1CO	S100A4 inh HTS inconclusive
COc1ccc(OC)c(-c2nn(-c3ccccc3)cc2C(=O)N2CCc3ccccc3C2)c1	rRNA inh HTS -16.4 | AID977621 inactive
c1coc(CSc2ncnc3c2oc2ccccc23)c1	rRNA inh HTS -23 | AID977621 inactive | AID977628 inactive
COc1cccc(NC(=O)N(C)C[C@H]2Oc3ncc(C#Cc4cccnc4)cc3C(=O)N([C@H](C)CO)C[C@H]2C)c1	SIRT5 block inconclusive, rRNA inh HTS -39 | AID977621 inactive | AID977628 inactive
Oc1ccccc1/C=N/N1CCN(c2ccccn2)CC1	none (no result: Cneo AK release)
Cc1cccc(C)c1NC(=O)C1(C)CSCC(=O)N1CCOc1ccccc1 (stereo not drawn)	rRNA inh HTS -22 (no result: PGC1a acetyl inh, Cneo AK release, C2C12 statin) | AID977621 inactive | AID977628 inactive
O=C(C1Cc2ccccc2CN1C(=O)c1ccccc1)N1CCN(c2ccccc2)CC1 (stereo not drawn)	rRNA inh HTS -22 | AID977621 inactive | AID977628 inactive
C/C=C/c1ccc([C@@H]2[C@@H](CO)N(C(=O)CN(C)C)C23CN(C(=O)C2CCC2)C3)cc1	none (no result: Cneo AK release, C2C12 statin)
Cc1cc(C(=O)COC(=O)CNC(=O)c2ccccc2)c(C)n1CC1CCCO1 (stereo not drawn)	rRNA inh HTS -20 (no result: Cneo AK release, C2C12 statin) | AID977621 inactive | AID977628 inactive
N#Cc1nc(COc2cccc(Cl)c2)oc1N1CCCC1	rRNA inh HTS -33 | AID977621 inactive | AID977628 inactive
Cc1cccc(-c2ccccc2[C@H]2[C@@H](C#N)N(c3ncc(-c4ccccc4)s3)[C@@H]2CO)c1	none (no result: Cneo AK release, C2C12 statin)
COc1ccc(NC(=O)N(C)C[C@H]2OCCCC[C@@H](C)Oc3ccc(NC(=O)c4ccncc4)cc3C(=O)N([C@@H](C)CO)C[C@@H]2C)cc1	none (no result: S100A4 inh HTS, SIRT5 block, C2C12 statin)
CCCn1c(O)c(/C=C2\C=NN=C2c2ccccc2)sc1=S	none (no result: S100A4 inh HTS, SIRT5 block, rRNA inh HTS)
COc1ccccc1N1CCN(c2ncc(C(=O)N3CCN(c4cccc(Cl)c4)CC3)c3ccccc23)CC1	none (no result: Cneo AK release, C2C12 statin)
Cc1noc(NS(=O)(=O)c2ccc(NC(=O)c3cc(-c4ccccc4Cl)nc4ccccc34)cc2)c1C	rRNA inh HTS -24 (no result: PGC1a acetyl inh, Cneo AK release, C2C12 statin) | AID977621 inactive
COc1cc(OC)c(CNS(=O)(=O)c2ccc(Br)cc2)c(OC)c1	none (no result: C2C12 statin, rRNA inh HTS)
CC(C)NC(=O)N(C)C[C@@H]1Oc2ncc(-c3cccc(C#N)c3)cc2C(=O)N([C@@H](C)CO)C[C@@H]1C	none (no result: S100A4 inh HTS, PGC1a acetyl inh, SIRT5 block, Cneo AK release, C2C12 statin)
Cc1cc(=O)[nH]c2ccc(S(=O)(=O)Nc3ccccc3)cc12	none
C[C@H](NC(=O)C[C@@H]1CC[C@@H]2[C@H](COC[C@H](O)CN2C(=O)Nc2cc(Cl)cc(Cl)c2)O1)c1ccccc1	none
C[C@H](CO)N1C[C@H](C)[C@H](CN(C)C(=O)c2ccncc2)Oc2cc(C3=CCCC3)ccc2S1(=O)=O	none
CCOC(=O)c1nc(S(C)(=O)=O)ncc1Cl	rRNA inh HTS -27.1 | AID977621 inactive | AID977628 inconclusive
CC(=O)Nc1ccc(OCC(=O)N2CCC(Cc3ccccc3)CC2)cc1	rRNA inh HTS -20 (no result: SIRT5 block, Cneo AK release, C2C12 statin) | AID977621 inactive
